Compound activity from PubChem BioAssay.
RBBP9 inh: human RBBP9 hydrolase inhibition; recombinant RBBP9, FP-Rh probe fluorescence polarization; actives 0.2% (n = 220,000); inhibition, % at 7.94 µM; O75884; AID 1515;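 active = inhibition above the campaign mean of all tested compounds plus 3 SD, cut at about 14% in these data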;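 also: plate controls were DMSO wells with RBBP9 for no effect and wells lacking RBBP9 protein for full effect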
Target sequence (O75884 whole entry, looked up): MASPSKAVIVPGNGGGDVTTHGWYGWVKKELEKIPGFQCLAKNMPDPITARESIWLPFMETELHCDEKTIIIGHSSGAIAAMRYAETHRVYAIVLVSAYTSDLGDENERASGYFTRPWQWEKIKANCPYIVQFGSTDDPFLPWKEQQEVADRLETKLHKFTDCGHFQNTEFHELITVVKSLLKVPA
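Measured by: FP readout at 525/598 nm; material: recombinant human RBBP9; also added: Serine-hydrolase probe FP-Rh, 375 nM pre-mixing; medium: Tris buffer pH 8.0, NaCl, Pluronic; replication: one well per compound; doses: one concentration, 7.94 µM nominal, 0.794% DMSO; timing: preincubation 30 min plus labeling 45 min at 25 °C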
eIF4E 4G PPI: eIF4E/eIF4G interaction inhibition in translation initiation; P63073+Q04637; AID 782; TR-FRET eIF4E-eIF4GI(517-606) binding, 2 h; actives 0.37% (n = 220,000); inhibition, % at 21.7 µM;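 also: 0% = full FRET control wells and 100% = background wells lacking eIF4GI fragment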
p47phox inh: p47phox (human) inhibition | inhibition, % at 24.7 µM | p47phox/p22phox peptide binding, fluorescence polarization, 2 h | actives 0.53% (n = 220,000) | P14598;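 also: 0% = p47phox with labelled peptide and 100% = labelled peptide alone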
14-3-3 Bad inh: disrupts binding of bovine 14-3-3 zeta to phospho-Bad peptide | P63103 | actives 0.71% (n = 220,000) | TR-FRET 14-3-3zeta/Dy647-pBad peptide displacement, 1 h | AID 781 | inhibition, % at 21.7 µM;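 active = inhibition above about 70%, limit read from the data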;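 also: 0% = full 14-3-3 plus peptide FRET controls and 100% = background without 14-3-3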
Target sequence (P63103 whole entry, looked up): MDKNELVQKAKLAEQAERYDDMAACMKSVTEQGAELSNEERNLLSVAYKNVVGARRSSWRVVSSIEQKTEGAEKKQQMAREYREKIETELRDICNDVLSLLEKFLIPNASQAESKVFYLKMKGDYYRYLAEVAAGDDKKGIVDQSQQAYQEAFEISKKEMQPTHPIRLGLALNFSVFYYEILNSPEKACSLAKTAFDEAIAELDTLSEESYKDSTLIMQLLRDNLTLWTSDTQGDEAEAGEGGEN
Wee1 stabilizer: inhibitors of human Wee1 degradation. HeLa Luc-Wee1K328M stability, luciferase luminescence; 100% = proteasome inhibitor MG132 effect. P30291. AID 1321. actives 1.2% (n = 220,000). reporter increase, % at 5 µM;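 active = activation above the mean of all tested compounds plus 3 SD, set per screening run, cut at about 8.8% in these data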;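 also: cells exposed to compound for 20 h before luminescence read; 0% = DMSO alone and 100% = MG132 at 30 µM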
* = called active by the depositor; [ ] = remark or other dose. Most compounds without a hit are left out; they make up all but 2.8% or so of the library.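 The calls were made as follows, unless noted: active = inhibition above about 30% (limit read from the data); inactive = the rest.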

What do the screens show for `N/C(=N\NC(=O)c1ccccc1Cl)c1cc2ccccc2oc1=O`?
RBBP9 inh: 0; eIF4E 4G PPI: 2; p47phox inh: -11; 14-3-3 Bad inh: 5; Wee1 stabilizer: 5

What do the screens show for `C/C(=N\NC(=O)Cc1cccn1C)c1ccco1`?
RBBP9 inh: 0; eIF4E 4G PPI: 44*; p47phox inh: -4; 14-3-3 Bad inh: -2; Wee1 stabilizer: -2

How did Cc1cc(C)c2c(=O)[nH]c(SCC(=O)c3ccc(F)c(C)c3)nc2n1 do in these assays?
RBBP9 inh: -2; eIF4E 4G PPI: 15; p47phox inh: 38*; 14-3-3 Bad inh: 46; Wee1 stabilizer: -2

What do the screens show for `Cc1cc(NC(=O)c2ccc(Cl)cc2)no1`?
RBBP9 inh: 1; eIF4E 4G PPI: 3; p47phox inh: 48*; 14-3-3 Bad inh: -5; Wee1 stabilizer: 4

Results for COCCNC(=O)c1onc(CSc2ccc(F)c(F)c2)c1C(=O)O ?
RBBP9 inh: 0; eIF4E 4G PPI: 2; p47phox inh: 6; 14-3-3 Bad inh: 77*; Wee1 stabilizer: 2

Results for Cc1ccc(CNC(=O)CN(C)S(=O)(=O)c2cccs2)cc1 ?
RBBP9 inh: -12; eIF4E 4G PPI: 0; p47phox inh: 0; 14-3-3 Bad inh: 86*; Wee1 stabilizer: 0

Results for COc1ccc2c(-c3ccccc3)cc(N3CCOCC3)nc2c1 ?
RBBP9 inh: -10; eIF4E 4G PPI: 18; p47phox inh: -9; 14-3-3 Bad inh: 86*[fluorescence artefact?]; Wee1 stabilizer: 0

How did CCOc1ccccc1NC(=O)c1c(Br)cnn1C do in these assays?
RBBP9 inh: 0; eIF4E 4G PPI: -24; p47phox inh: 38*; 14-3-3 Bad inh: 5; Wee1 stabilizer: -2

Results for COc1cc(O)cc2cc3c(c(O)c12)C(=O)CC(C)(O)O3 (stereo unspecified) ?
eIF4E 4G PPI: 71*; p47phox inh: -7; 14-3-3 Bad inh: 8

Results for O=S(=O)(CS(=O)(=O)c1ccc(Cl)cc1)c1ccc(Cl)cc1 ?
RBBP9 inh: -6; eIF4E 4G PPI: 2; p47phox inh: -5; 14-3-3 Bad inh: 1; Wee1 stabilizer: 0

How did Cc1ccc(C)c(S(=O)(=O)N2CCN(Cc3ccc(O)c4ncccc34)CC2)c1 do in these assays?
RBBP9 inh: 0; eIF4E 4G PPI: -1; p47phox inh: 0; 14-3-3 Bad inh: -15; Wee1 stabilizer: 9.3*

How did O=C1C2ON(c3ccccc3)C(c3ccccc3F)C2C(=O)N1c1ccccc1 (stereo unspecified) do in these assays?
RBBP9 inh: -4; eIF4E 4G PPI: -9; p47phox inh: -73; 14-3-3 Bad inh: -6; Wee1 stabilizer: -1

Results for COc1ccc(CN2CCC(CO)(Cc3cccc(C(F)(F)F)c3)CC2)cc1Cn1cccn1 ?
RBBP9 inh: -10; eIF4E 4G PPI: -3; p47phox inh: -2; 14-3-3 Bad inh: -7; Wee1 stabilizer: -3

Results for COCCNC(=O)C(c1ccncc1)N(Cc1ccccc1)C(=O)Cn1nnc2ccccc21 (stereo unspecified) ?
RBBP9 inh: 0; eIF4E 4G PPI: -3; p47phox inh: 10; 14-3-3 Bad inh: -7; Wee1 stabilizer: -1

How did Cc1c(C)n(CC(O)CN2CCCCC2)c2ccccc12 (stereo unspecified) do in these assays?
RBBP9 inh: -7; eIF4E 4G PPI: 2; p47phox inh: -7; 14-3-3 Bad inh: 36; Wee1 stabilizer: -2

Results for Cc1ccnc(NC(=O)c2cc(-n3cnnc3)ccc2Cl)c1 ?
RBBP9 inh: -6; eIF4E 4G PPI: 0; p47phox inh: -15; 14-3-3 Bad inh: 4; Wee1 stabilizer: 1

Results for NC1=NC(=Nc2cccc(S(=O)(=O)N3CCOCC3)c2)c2ccccc21 ?
RBBP9 inh: -5; eIF4E 4G PPI: 5; p47phox inh: -4; 14-3-3 Bad inh: -7; Wee1 stabilizer: -3

How did CC1CCCCN1S(=O)(=O)c1ccc(C(=O)Nc2ccccc2-c2nc3ccccc3[nH]2)cc1 (stereo unspecified) do in these assays?
RBBP9 inh: -10; eIF4E 4G PPI: 2; p47phox inh: -22; 14-3-3 Bad inh: -3; Wee1 stabilizer: 11*

Results for CC(=O)C1=C(O)C(=O)N(c2ccc(C(=O)O)cc2)C1c1ccccc1 (stereo unspecified) ?
RBBP9 inh: -2; eIF4E 4G PPI: -2; p47phox inh: -4; 14-3-3 Bad inh: 15; Wee1 stabilizer: 9.2*
